Assay results: ChEMBL document CHEMBL5385870, “Amide containing NBTI antibacterials with reduced hERG inhibition, retained antimicrobial activity against gram-positive bacteria and in vivo efficacy” (Eur J Med Chem, 2023)
pIC50: −log10 of the molar value. Values after ≈ are worked out from the molar mass of the structure shown.

Legend:
[1] = molecular target: DNA gyrase (Staphylococcus aureus, UniProt P0A0K8+P20831); assay: Inhibition of Staphylococcus aureus DNA gyrase supercoiling incubated for 30 mins in presence of ATP; assay type: protein-complex assay
Method in brief: (§1)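 Gyrase supercoiling plate assay (triplex capture on streptavidin plates with immobilized biotinylated oligonucleotide): 1.5 U enzyme, 0.75 µg relaxed pNO1 plasmid, inhibitor in 10% DMSO/0.008% Tween-20, 37 °C 30 min, 30 µl. Buffer for E. coli: 35 mM Tris pH 7.5, 1 mM ATP; S. aureus: 40 mM HEPES-KOH pH 7.6, 2 mM ATP, 500 mM K-glutamate. Diamond dye fluorescence (ex 495/em 537 nm). Pre-screen 100 and 1 µM; IC50 from seven concentrations by four-parameter fit, mean of two runs.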

[2] = molecular target: DNA gyrase (Escherichia coli, UniProt P0AES4+P0AES6); assay: Inhibition of Escherichia coli DNA gyrase supercoiling incubated for 30 mins in presence of ATP; assay type: protein-complex assay; method in brief: as §1
[3] = molecular target: Topoisomerase IV (Staphylococcus aureus, UniProt P0C1S7+P0C1U9); assay: Inhibition of Staphylococcus aureus DNA topoisomerase 4 relaxation activity measured for 30 mins; assay type: protein-complex assay
Method in brief: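 TopoIV relaxation plate assay: 1.5 U enzyme with 0.75 µg supercoiled pNO1 plasmid, inhibitor in 10% DMSO/0.008% Tween-20, 37 °C 30 min; E. coli buffer 40 mM HEPES-KOH pH 7.6 with 1 mM ATP, S. aureus buffer 50 mM Tris pH 7.5 with 1.5 mM ATP.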

[4] = Inhibition of Escherichia coli DNA topoisomerase 4 relaxation activity measured for 30 mins
Method in brief: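 TopoIV relaxation plate assay: 1.5 U enzyme with 0.75 µg supercoiled pNO1 plasmid, inhibitor in 10% DMSO/0.008% Tween-20, 37 °C 30 min; E. coli buffer 40 mM HEPES-KOH pH 7.6 with 1 mM ATP, S. aureus buffer 50 mM Tris pH 7.5 with 1.5 mM ATP. Triplex capture, Diamond dye fluorescence 495/537 nm.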

[5] = molecular target: DNA topoisomerase 2-alpha (Homo sapiens) (UniProt P11388); assay: Inhibition of human DNA topoisomerase 2-alpha assessed as residual activity at 100 uM incubated for 30 mins relative to control
[6] = molecular target: Voltage-gated inwardly rectifying potassium channel KCNH2 (Homo sapiens, UniProt Q12809); assay: Inhibition of hERG fluorescence polarization assay; assay type: toxicity
[7] = tested on: HepG2; assay: Cytotoxicity against human HepG2 cells assessed as inhibition of cell growth incubated for 72 hrs by […]; assay type: functional, cell-based; settings: HepG2, 72 h
Method in brief: (§2)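 HepG2 in DMEM with 10% FBS, 2 mM glutamine, penicillin/streptomycin, 37 °C, 5% CO₂; seeded 8,000 cells/well, attached overnight, then treated 1.25–100 µM or vehicle for 72 h. Metabolic activity by CellTiter 96 Aqueous One (MTS) absorbance 492 nm.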

[8] = tested on: Escherichia coli; assay: Antimicrobial activity against multidrug-resistant Escherichia coli assessed as reduction in bacterial growth incubated for 20 hrs by broth microdilution analysis; assay type: functional
Method in brief: (§3)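 MIC was determined by broth microdilution per CLSI/EUCAST. Inoculum was 10^5 CFU/mL in cation-adjusted Mueller-Hinton broth with TES, with compounds in DMSO, incubated 20 h at 35 °C. MIC was read visually as the lowest concentration without turbidity. Tetracycline was the plate control.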

[9] = tested on: Staphylococcus aureus; assay: Antimicrobial activity against Staphylococcus aureus ATCC 29213 assessed as reduction in bacterial growth incubated for 20 hrs by broth microdilution analysis; assay type: functional; method in brief: as §3
[10] = tested on: Escherichia coli; assay: Antimicrobial activity against Escherichia coli ATCC 25922 assessed as reduction in bacterial growth incubated for 20 hrs by broth microdilution analysis; assay type: functional
[11] = tested on: Escherichia coli; assay: Antimicrobial activity against Escherichia coli D22 assessed as reduction in bacterial growth incubated for 20 hrs by broth microdilution analysis; assay type: functional
[12] = tested on: Escherichia coli; assay: Antimicrobial activity against Escherichia coli N43 assessed as reduction in bacterial growth incubated for 20 hrs by broth microdilution analysis; assay type: functional
[13] = tested on: Staphylococcus aureus; assay: Antimicrobial activity against cefoxitin/ciprofloxacin/clindamycin/erythromycin/tetracycline/thiamulin/trimethoprim-resistant Staphylococcus aureus assessed as reduction in bacterial growth incubated for 20 hrs by broth microdilution analysis; assay type: functional; method in brief: as §3
[14] = tested on: Staphylococcus aureus; assay: Antimicrobial activity against cefoxitin/gentamicin/kanamycin/rifampicin/streptomycin/sulfamethoxazole/tetracycline-resistant Staphylococcus aureus assessed as reduction in bacterial growth incubated for 20 hrs by broth microdilution analysis; assay type: functional; method in brief: as §3
[15] = tested on: Staphylococcus aureus; assay: Antimicrobial activity against multidrug-resistant Staphylococcus aureus assessed as reduction in bacterial growth incubated for 20 hrs by broth microdilution analysis; assay type: functional; method in brief: as §3
[16] = tested on: Klebsiella pneumoniae; assay: Antimicrobial activity against Klebsiella pneumoniae assessed as reduction in bacterial growth incubated for 20 hrs by broth microdilution analysis; assay type: functional
[17] = Antimicrobial activity against Salmonella alachua RDK 030c assessed as reduction in bacterial growth incubated for 20 hrs by broth microdilution analysis; assay type: functional
[18] = tested on: Pseudomonas aeruginosa; assay: Antimicrobial activity against Pseudomonas aeruginosa RDK 184 assessed as reduction in bacterial growth incubated for 20 hrs by broth microdilution analysis; assay type: functional
[19] = tested on: Enterococcus faecalis; assay: Antimicrobial activity against Enterococcus faecalis DRK 057 assessed as reduction in bacterial growth incubated for 20 hrs by broth microdilution analysis; assay type: functional
[20] = tested on: Acinetobacter baumannii; assay: Antimicrobial activity against Acinetobacter baumannii assessed as reduction in bacterial growth incubated for 20 hrs by broth microdilution analysis; assay type: functional
[21] = tested on: hERG; assay: Selectivity index, ratio of IC50 for inhibition of hERG fluorescence polarization assay to MIC for antimicrobial activity against Staphylococcus aureus ATCC 29213 assessed as reduction in bacterial growth; assay type: toxicity; settings: human; read-out: Selectivity Index
[22] = tested on: hERG; assay: Selectivity index, ratio of IC50 for inhibition of hERG fluorescence polarization assay to MIC for antimicrobial activity against multidrug-resisitant Staphylococcus aureus assessed as reduction in bacterial growth; assay type: toxicity; settings: human; read-out: Selectivity Index
[23] = tested on: HepG2; assay: Cytotoxicity against human HepG2 cells assessed as inhibition of cell growth at 50 uM incubated for 72 hrs by […]; assay type: functional; set-up: scale not given: the % may be the effect or the level left; method in brief: as §2
[24] = Acute toxicity in zebrafish embryos assessed as lethal concentration compound administered from 6 hrs post fertilization and measured after 120 hrs post fertilization; set-up: species or system Danio rerio; settings: in vivo
Method in brief: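 Wild-type AB zebrafish embryos in E3 medium at 28 °C were exposed by immersion from 6 hpf to 0.39–25 µg/mL (top dose 12.5 µg/mL for one compound), with DMSO at most 0.25%. Controls were 0.25% DMSO and 25 µg/mL doxorubicin. Embryos were inspected daily for death and toxicity signs through 120 hpf. Runs were in triplicate, with 24 embryos per concentration.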

DNA gyrase (Staphylococcus aureus, UniProt P0A0K8+P20831), sequence (P0A0K8 whole entry): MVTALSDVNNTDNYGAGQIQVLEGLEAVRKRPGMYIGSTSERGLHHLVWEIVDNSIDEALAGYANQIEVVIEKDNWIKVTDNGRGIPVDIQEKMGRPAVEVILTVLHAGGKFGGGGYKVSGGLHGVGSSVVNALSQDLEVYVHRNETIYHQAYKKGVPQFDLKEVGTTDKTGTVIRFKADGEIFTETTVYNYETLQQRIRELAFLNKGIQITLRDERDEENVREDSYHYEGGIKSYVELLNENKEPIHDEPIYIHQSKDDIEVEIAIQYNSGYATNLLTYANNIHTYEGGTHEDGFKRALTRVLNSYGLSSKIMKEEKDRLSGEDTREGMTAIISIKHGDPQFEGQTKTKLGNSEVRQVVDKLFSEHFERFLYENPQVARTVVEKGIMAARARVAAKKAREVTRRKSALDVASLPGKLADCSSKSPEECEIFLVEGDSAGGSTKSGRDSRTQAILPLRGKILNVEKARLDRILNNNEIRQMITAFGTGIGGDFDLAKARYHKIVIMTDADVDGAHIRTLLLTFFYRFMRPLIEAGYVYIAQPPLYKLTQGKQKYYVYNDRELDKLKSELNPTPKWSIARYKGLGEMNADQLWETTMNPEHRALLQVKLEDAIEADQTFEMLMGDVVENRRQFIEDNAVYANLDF
DNA gyrase (Staphylococcus aureus, UniProt P0A0K8+P20831), sequence (P20831 whole entry): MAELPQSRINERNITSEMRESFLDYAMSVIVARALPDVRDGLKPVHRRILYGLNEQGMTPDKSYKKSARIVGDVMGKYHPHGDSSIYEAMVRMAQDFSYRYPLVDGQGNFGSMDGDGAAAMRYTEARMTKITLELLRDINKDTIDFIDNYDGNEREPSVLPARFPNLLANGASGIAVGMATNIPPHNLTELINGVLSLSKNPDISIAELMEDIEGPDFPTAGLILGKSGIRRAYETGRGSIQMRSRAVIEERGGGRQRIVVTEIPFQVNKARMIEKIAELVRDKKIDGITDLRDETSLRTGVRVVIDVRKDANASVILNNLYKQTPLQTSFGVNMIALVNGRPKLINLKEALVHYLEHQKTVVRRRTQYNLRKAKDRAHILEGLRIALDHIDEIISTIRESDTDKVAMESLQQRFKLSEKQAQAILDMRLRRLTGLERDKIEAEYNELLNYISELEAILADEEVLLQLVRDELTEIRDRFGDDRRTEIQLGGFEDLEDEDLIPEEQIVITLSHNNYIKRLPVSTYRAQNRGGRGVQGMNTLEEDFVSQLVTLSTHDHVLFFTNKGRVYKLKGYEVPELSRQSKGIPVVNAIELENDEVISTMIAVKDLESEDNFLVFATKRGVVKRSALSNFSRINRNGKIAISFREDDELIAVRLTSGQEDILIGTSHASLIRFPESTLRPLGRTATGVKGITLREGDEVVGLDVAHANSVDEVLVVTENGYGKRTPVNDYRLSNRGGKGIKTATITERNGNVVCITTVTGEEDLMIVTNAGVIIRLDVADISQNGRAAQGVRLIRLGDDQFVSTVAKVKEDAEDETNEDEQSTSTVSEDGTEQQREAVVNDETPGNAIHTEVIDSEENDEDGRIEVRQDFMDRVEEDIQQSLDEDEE
DNA topoisomerase 2-alpha (Homo sapiens), sequence (P11388 whole entry): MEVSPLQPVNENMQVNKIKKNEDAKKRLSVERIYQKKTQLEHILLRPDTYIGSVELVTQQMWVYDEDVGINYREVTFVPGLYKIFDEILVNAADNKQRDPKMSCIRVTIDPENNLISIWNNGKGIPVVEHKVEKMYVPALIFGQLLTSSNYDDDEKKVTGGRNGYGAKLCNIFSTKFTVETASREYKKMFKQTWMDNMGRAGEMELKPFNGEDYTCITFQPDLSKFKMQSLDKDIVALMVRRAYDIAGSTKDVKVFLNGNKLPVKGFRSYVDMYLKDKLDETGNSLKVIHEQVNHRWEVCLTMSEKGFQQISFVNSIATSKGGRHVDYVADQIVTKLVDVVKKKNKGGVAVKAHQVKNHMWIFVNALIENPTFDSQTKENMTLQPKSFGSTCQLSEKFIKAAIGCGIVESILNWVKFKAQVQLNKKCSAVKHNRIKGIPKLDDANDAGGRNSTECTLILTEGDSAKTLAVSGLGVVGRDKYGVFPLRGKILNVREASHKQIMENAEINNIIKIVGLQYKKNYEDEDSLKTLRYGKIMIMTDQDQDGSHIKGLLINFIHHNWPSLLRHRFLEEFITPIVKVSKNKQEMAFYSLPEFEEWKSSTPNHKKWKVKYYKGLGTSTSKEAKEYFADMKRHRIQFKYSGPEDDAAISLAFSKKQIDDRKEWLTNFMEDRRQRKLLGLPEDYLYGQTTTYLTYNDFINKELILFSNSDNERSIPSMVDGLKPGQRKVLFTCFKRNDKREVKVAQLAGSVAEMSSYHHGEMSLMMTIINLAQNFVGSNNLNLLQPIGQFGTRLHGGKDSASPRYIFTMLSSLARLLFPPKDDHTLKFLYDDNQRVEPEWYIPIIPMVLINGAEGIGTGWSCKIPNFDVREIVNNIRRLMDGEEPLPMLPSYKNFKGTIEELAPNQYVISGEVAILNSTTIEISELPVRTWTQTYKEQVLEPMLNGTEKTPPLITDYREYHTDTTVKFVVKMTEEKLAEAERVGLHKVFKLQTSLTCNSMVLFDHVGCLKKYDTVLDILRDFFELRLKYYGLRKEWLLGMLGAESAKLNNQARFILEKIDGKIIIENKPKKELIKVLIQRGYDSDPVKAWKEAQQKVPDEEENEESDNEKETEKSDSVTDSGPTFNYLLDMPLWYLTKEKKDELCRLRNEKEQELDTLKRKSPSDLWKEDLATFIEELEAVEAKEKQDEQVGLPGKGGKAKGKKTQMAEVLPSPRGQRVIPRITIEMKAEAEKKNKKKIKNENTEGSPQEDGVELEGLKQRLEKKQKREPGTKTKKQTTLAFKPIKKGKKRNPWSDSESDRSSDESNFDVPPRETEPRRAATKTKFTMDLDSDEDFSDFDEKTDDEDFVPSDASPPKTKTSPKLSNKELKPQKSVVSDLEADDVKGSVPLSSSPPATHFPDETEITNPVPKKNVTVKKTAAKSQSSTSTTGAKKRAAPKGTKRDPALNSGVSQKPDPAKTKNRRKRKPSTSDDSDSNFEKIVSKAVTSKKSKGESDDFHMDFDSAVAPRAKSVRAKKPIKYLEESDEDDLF
Voltage-gated inwardly rectifying potassium channel KCNH2, sequence (Q12809 whole entry): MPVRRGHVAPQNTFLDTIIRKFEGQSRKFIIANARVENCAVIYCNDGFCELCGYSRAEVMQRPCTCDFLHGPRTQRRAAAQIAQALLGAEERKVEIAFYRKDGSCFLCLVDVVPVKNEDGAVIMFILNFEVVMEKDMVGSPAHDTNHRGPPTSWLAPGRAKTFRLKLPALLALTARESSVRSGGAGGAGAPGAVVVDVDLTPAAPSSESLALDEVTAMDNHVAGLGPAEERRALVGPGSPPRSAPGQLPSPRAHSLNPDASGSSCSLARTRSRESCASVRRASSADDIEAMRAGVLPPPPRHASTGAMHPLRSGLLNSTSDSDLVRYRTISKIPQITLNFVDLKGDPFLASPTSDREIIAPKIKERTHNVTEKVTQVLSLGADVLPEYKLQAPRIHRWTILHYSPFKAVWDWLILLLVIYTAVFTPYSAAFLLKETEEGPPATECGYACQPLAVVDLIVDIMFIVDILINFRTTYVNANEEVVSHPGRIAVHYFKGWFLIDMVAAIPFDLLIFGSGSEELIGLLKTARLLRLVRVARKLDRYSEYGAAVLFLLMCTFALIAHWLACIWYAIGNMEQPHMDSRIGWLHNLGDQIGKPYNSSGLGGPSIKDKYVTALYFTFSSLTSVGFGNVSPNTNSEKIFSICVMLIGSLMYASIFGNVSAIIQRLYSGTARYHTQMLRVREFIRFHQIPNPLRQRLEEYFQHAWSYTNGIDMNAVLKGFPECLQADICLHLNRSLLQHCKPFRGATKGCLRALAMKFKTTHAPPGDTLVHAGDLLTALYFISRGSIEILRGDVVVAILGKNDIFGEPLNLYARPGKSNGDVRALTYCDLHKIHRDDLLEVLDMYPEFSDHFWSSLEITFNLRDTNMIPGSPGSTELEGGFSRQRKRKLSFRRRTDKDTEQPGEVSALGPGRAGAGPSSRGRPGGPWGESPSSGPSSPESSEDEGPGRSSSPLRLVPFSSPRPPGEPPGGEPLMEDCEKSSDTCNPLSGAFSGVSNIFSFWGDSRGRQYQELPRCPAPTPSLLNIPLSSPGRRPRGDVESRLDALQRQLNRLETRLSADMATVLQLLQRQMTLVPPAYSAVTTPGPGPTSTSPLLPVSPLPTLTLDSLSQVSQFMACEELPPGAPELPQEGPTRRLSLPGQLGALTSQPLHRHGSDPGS

COc1ccc2nccc(OC[C@@H]3CC[C@@H](NC(=O)c4ccc(I)c(F)c4)CO3)c2n1
pIC50 [1]: 6.57
pIC50 [2]: 6.45
pIC50 [3]: 6.11
pIC50 [4]: 7.04
Activity [5]: 102%
pIC50 [6]: < 4.52
pIC50 [7]: 4.95
MIC [8]: > 238 µM
MIC [9]: 0.058 µM (≈ 0.0312 µg/mL)
MIC [10]: 238 µM (≈ 128 µg/mL)
MIC [11]: 238 µM (≈ 128 µg/mL)
MIC [12]: 0.117 µM (≈ 0.0629 µg/mL)
MIC [13]: 0.058 µM (≈ 0.0312 µg/mL)
MIC [14]: 0.058 µM (≈ 0.0312 µg/mL)
MIC [15]: 238 µM (≈ 128 µg/mL)
MIC [16]: > 238 µM
MIC [17]: > 238 µM
MIC [18]: > 238 µM
MIC [19]: > 238 µM
MIC [20]: > 238 µM
selectivity ratio [21]: ≥ 520
selectivity ratio [22]: ≥ 520

COc1ccc2nccc(CCN3CCC(NC(=O)c4cc(F)c(Br)c(F)c4)CC3)c2n1
pIC50 [1]: 6.97
pIC50 [2]: 6.94
pIC50 [3]: 7.08
pIC50 [4]: 7.40
Activity [5]: 102%
pIC50 [6]: 6.91
Activity [23]: 61%
MIC [8]: 253 µM (≈ 128 µg/mL)
MIC [9]: 0.061 µM (≈ 0.0308 µg/mL)
MIC [10]: 63.3 µM (≈ 32 µg/mL)
MIC [11]: 0.247 µM (≈ 0.125 µg/mL)
MIC [12]: 0.061 µM (≈ 0.0308 µg/mL)
MIC [13]: 0.247 µM (≈ 0.125 µg/mL)
MIC [14]: 0.061 µM (≈ 0.0308 µg/mL)
MIC [15]: 0.125 µM (≈ 0.0632 µg/mL)
MIC [16]: > 253 µM
MIC [17]: > 253 µM
MIC [18]: > 253 µM
MIC [19]: 0.495 µM (≈ 0.25 µg/mL)
MIC [20]: 3.96 µM (≈ 2 µg/mL)
selectivity ratio [21]: 1.99
selectivity ratio [22]: 0.493
LC50 at 114 h [24]: > 25 mg/L

COc1ccc2nccc(OC[C@@H]3CC[C@@H](NC(=O)c4cc(F)c(Cl)c(F)c4)CO3)c2n1
pIC50 [1]: 6.35
pIC50 [2]: 6.17
pIC50 [3]: 6.24
pIC50 [4]: 7.14
Activity [5]: 101%
pIC50 [6]: < 4.52
pIC50 [7]: 5.04
MIC [8]: > 276 µM
MIC [9]: 0.136 µM (≈ 0.0631 µg/mL)
MIC [10]: 276 µM (≈ 128 µg/mL)
MIC [11]: 276 µM (≈ 128 µg/mL)
MIC [12]: 0.134 µM (≈ 0.0622 µg/mL)
MIC [13]: 0.136 µM (≈ 0.0631 µg/mL)
MIC [14]: 0.136 µM (≈ 0.0631 µg/mL)
MIC [15]: 0.269 µM (≈ 0.125 µg/mL)
MIC [16]: > 276 µM
MIC [17]: > 276 µM
MIC [18]: > 276 µM
MIC [19]: 8.62 µM (≈ 4 µg/mL)
MIC [20]: 276 µM (≈ 128 µg/mL)
selectivity ratio [21]: ≥ 224
selectivity ratio [22]: ≥ 224

COc1ccc2nccc(OC[C@H]3CC[C@H](NC(=O)c4ccc(I)c(F)c4)CC3)c2n1
pIC50 [1]: < 4.00
pIC50 [2]: < 4.00
pIC50 [3]: < 4.00
pIC50 [4]: < 4.00
Activity [5]: 99.1%
pIC50 [6]: < 4.52
Activity [23]: 96%
MIC [8]: > 239 µM
MIC [9]: 239 µM (≈ 128 µg/mL)
MIC [10]: 239 µM (≈ 128 µg/mL)
MIC [11]: 239 µM (≈ 128 µg/mL)
MIC [12]: 239 µM (≈ 128 µg/mL)
MIC [13]: 239 µM (≈ 128 µg/mL)
MIC [14]: > 239 µM
MIC [15]: > 239 µM
MIC [16]: > 239 µM
MIC [17]: > 239 µM
MIC [18]: > 239 µM
MIC [19]: > 239 µM
MIC [20]: > 239 µM
selectivity ratio [21]: ≥ 0.125
selectivity ratio [22]: ≥ 0.125

COc1ccc2nccc(OC[C@H]3CC[C@H](NC(=O)c4cc(F)c(Cl)c(F)c4)CC3)c2n1
pIC50 [1]: < 4.00
pIC50 [2]: < 4.00
pIC50 [3]: < 4.00
pIC50 [4]: < 4.00
Activity [5]: 100%
pIC50 [6]: < 4.52
Activity [23]: 96%
MIC [8]: > 277 µM
MIC [9]: 277 µM (≈ 128 µg/mL)
MIC [10]: 277 µM (≈ 128 µg/mL)
MIC [11]: 277 µM (≈ 128 µg/mL)
MIC [12]: 277 µM (≈ 128 µg/mL)
MIC [13]: 277 µM (≈ 128 µg/mL)
MIC [14]: 277 µM (≈ 128 µg/mL)
MIC [15]: > 277 µM
MIC [16]: > 277 µM
MIC [17]: > 277 µM
MIC [18]: > 277 µM
MIC [19]: > 277 µM
MIC [20]: > 277 µM
selectivity ratio [21]: ≥ 0.108
selectivity ratio [22]: ≥ 0.108
